Laboratory results as given in ChEMBL document CHEMBL1134460, “Terminally alkylated polyamine analogues as chemotherapeutic agents” (J Med Chem, 2001).

How the values were obtained:
[1] = test system: NCH82; test: Effect of 10 uM of compound on NCI H82 cell lines was assessed from the amount of SSAT (values in parentheses are those in the absence of compound); assay type: functional, Homo sapiens
Procedure, shortened: (§1)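 Cells were exposed to 10 μM analogue, with untreated controls. SSAT was expressed as nmol product formed/mg protein in 24 h. The detection limit was 0.05 nmol/mg protein.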

[2] = test system: NCH82; test: Effect of 10 uM of compound on NCI H82 cell lines was assessed from the amount of spermidine (values in parentheses are those in the absence of compound); assay type: functional, Homo sapiens
[3] = test system: NCH82; test: Effect of 10 uM of compound on NCI H82 cell lines was assessed from the amount of spermine (values in parentheses are those in the absence of compound); assay type: functional, Homo sapiens
[4] = test system: NCI-H157; test: Effect of exposure of H157 non-SCLC (<10 uM) for 96-h, and accumulation of compound was determined; assay type: functional, Homo sapiens
[5] = test system: NCI-H157; test: Effect of 10 uM of compound on NCI H157 cell lines was assessed from the amount of SSAT (values in parentheses are those in the absence of compound); assay type: functional, Homo sapiens; procedure, shortened: as §1
[6] = test system: NCI-H157; test: Effect of exposure of H157 non-SCLC to compound (<10 uM) for 96-h, on natural polyamines and accumulation of the compound; Decrease; assay type: functional, cell-based; details: Homo sapiens
Procedure, shortened: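 H157 non-SCLC cells were treated with 10 μM analogue. Cellular putrescine, spermidine and spermine, plus the intracellular analogue, were quantified and compared with untreated control cells.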

[7] = molecular target: T1, Ornithine decarboxylase (Homo sapiens) (UniProt P11926); test: Inhibition of ornithine decarboxylase (ODC); design: concentration or dose not given beside the values; details: concentration not given here
T1 sequence (whole entry): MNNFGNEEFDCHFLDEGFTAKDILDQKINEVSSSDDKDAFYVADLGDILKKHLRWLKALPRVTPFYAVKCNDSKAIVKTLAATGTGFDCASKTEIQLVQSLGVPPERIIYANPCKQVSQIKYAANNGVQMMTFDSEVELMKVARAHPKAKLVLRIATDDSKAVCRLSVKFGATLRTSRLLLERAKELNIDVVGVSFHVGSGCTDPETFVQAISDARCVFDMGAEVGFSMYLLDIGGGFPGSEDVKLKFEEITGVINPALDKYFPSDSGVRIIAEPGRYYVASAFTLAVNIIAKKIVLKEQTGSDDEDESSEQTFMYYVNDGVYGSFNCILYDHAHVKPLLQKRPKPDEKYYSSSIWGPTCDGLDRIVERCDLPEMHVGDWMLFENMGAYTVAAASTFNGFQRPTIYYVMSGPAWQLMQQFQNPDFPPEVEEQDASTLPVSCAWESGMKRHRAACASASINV

[8] = molecular target: T2, Diamine acetyltransferase 1 (Homo sapiens, UniProt P21673); test: Effect of 10 uM on spermine/spermidine-N-acetyltransferase (SSAT) induction in non-SCLC cells; assay type: cell-based
Procedure, shortened: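 NCI H157 non-small-cell lung tumor cells were exposed to 10 μM analogue. SSAT activity was assayed and expressed as pmol product/mg protein/min, then as fold increase over untreated control cells.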

[9] = molecular target: S-adenosylmethionine decarboxylase (Homo sapiens) (UniProt P17707); test: Inhibition of Inhibition of human form of S-adenosyl-methionine decarboxylase enzyme (AdoMet-DC); design: concentration or dose not given beside the values; details: concentration not given here
[10] = test system: NCH82; test: In vitro activity against H82 small-cell lung tumor line (SCLC) cultures.; assay type: functional, cell-based; details: Homo sapiens
[11] = test system: NCI-H157; test: In vitro activity against H157 non-small-cell lung tumor line (non-SCLC) cultures.; assay type: functional, cell-based; details: Homo sapiens
[12] = test system: NCI-H157; test: Activity against H157 non-SCLC cells in culture; assay type: functional, cell-based; details: Homo sapiens
[13] = test system: Hs-578T; test: Growth inhibition of Hs 578.T breast cancer cell line; assay type: functional, cell-based; details: Homo sapiens
[14] = test system: MCF7; test: Growth inhibition of MCF-7 breast cancer cell line; assay type: functional, cell-based; details: Homo sapiens
[15] = test system: MDA-MB-231; test: Growth inhibition of MDA-MB-231 breast cancer cell line; assay type: functional, cell-based; details: Homo sapiens
[16] = Growth inhibition of […] breast cancer cell line; assay type: functional, cell-based; details: Homo sapiens, MDA-MB-468
[17] = molecular target: T2, Diamine acetyltransferase 1; test: Inhibitory activity of compound against SSAT extracted from superinduced H157 cells; assay type: cell-free
Procedure, shortened: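 SSAT came from crude extracts of superinduced H157 cells and was assayed at saturating spermidine.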

[18] = test system: ZR-75-1; test: Growth inhibition of ZR-75-1 breast cancer cell line; assay type: functional, cell-based; details: Homo sapiens
[19] = test system: T47D; test: Growth inhibition of T47D breast cancer cell line; assay type: functional, cell-based; details: Homo sapiens

T2 sequence (P21673 whole entry): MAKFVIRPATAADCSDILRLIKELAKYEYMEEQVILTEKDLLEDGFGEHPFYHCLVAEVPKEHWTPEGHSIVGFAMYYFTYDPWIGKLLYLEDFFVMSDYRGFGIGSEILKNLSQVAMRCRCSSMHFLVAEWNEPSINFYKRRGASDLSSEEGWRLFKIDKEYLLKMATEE

| Structure (SMILES) | Polyamine [1] | Polyamine [2] | Polyamine [3] | Amount [4] | Polyamine [5] | Effect on polyamine pools [6] | inhibition [7] [%] | Induction [8] | inhibition [9] [%] | IC50 [10] [nM] | IC50 [11] [nM] | IC50 [12] [nM] | IC50 [13] [nM] | IC50 [14] [nM] | IC50 [15] [nM] | IC50 [16] [nM] | IC50 [17] [nM] | IC50 [18] [nM] | IC50 [19] [nM] |
| --- | --- | --- | --- | --- | --- | --- | --- | --- | --- | --- | --- | --- | --- | --- | --- | --- | --- | --- | --- |
| CCNCCCNCCCCNCCCNCC [BIS(ETHYL)SPERMINE] | 60 nM (mg of protein)-1 | 3.07 nM (mg of protein)-1 | 10.06 nM (mg of protein)-1 | >20 nM (mg of protein)-1 | 6511 nM (mg of protein)-1 | Decrease | > 50 | > 500 | > 50 | – | – | – | – | – | – | – | – | – | – |
| CCNCCCNCCCNCCCNCC1CC1 | – | – | – | >20 nM (mg of protein)-1 | – | Decrease | > 50 | > 500 | – | 5200 | 700 | 800 | 200 | 1100 | 1300 | 600 | 100000 | 1100 | 400 |
